Bioassay records deposited in PubChem BioAssay by several laboratories.
UPR XBP1 act: activators of adaptive arm of unfolded protein response (XBP1) | CHO-XBP1 luciferase reporter, IRE1-XBP1 UPR activation, luminescence; percent of tunicamycin response, DMSO as zero | activation, % at 20 µM | hit rate 0.33% among 330,000;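 active = versus positive control, 20 µM dose yields 30% or more activation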;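 also: 100% = tunicamycin at 10 µg/mL and 0% = DMSO only wells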
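assay system = CHO-XBP1 luciferase reporter cells | amount = 1000 cells/well | buffer or medium = F12 plus 10% FBS | compound dosing = single point, 20 µM final compound, 1% DMSO | incubation = 16-18 h cell attachment at 37 °C, then 6 h compound exposure | detection = Steady-Glo luminescence read | controls = tunicamycin 10 µg/mL and vehicle-only wells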
CHOP inh: CHOP inhibition in unfolded protein response; CHO-K1 CHOP-promoter luciferase, tunicamycin-induced, 15-18 h; AID 2732; hit rate 3.8% among 220,000; inhibition, % at 10 µM;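 active = compounds that reduced the stress-induced luciferase reporter signal by more than about 70% of percent inhibition, limit read from the data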;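 also: 0% = tunicamycin plus vehicle and 100% = wells without tunicamycin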
UPR CHOP act: activators of apoptotic arm of unfolded protein response (CHOP); CHO-CHOP luciferase reporter, UPR activation, luminescence; percent of tunicamycin response over DMSO baseline; activation, % at 10 µM; hit rate 0.34% among 330,000; AID 449763;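 active = at 10 µM dose, activation of 40% or more, normalized to positive control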;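 also: 100% = tunicamycin at 10 µg/mL and 0% = DMSO alone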
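Test system: CHO CHOP reporter cells. Input: 500 CHO-CHOP cells per well. Medium: F12 with 10% FBS. Technique: luciferase luminescence. Measure: percent activation relative to tunicamycin control. Dosing: 10 µM compound, 0.5% DMSO. Timing: 16-18 h cell attachment, then 6 h compound exposure, 37 °C.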
Jurkat NFkB inh: lowers PMA/ionomycin-induced NF-kB signal in Jurkat cells. PMA/ionomycin-induced NF-kB luciferase reporter, luminescence. inhibition, % at 4 µM. hit rate 0.53% among 330,000; in the data active = inhibition above about 50%
697 NFkB inh: inhibitors of the PMA/ionomycin-induced NF-kB reporter in 697 B cells; inhibition, % at 4 µM; 697 B-cell NF-kB luciferase reporter, 16 h; hit rate 0.33% among 330,000; AID 435022; in the data active = inhibition above about 35%
CHOP UPR conf: apoptotic UPR (CHOP) activation, confirmed; shares compounds with UPR CHOP act; CHO-CHOP cells, CHOP-luciferase reporter luminescence; percent of tunicamycin response, DMSO as zero; activation, % at 10 µM; hit rate 64% among 1,000; in the data active = activation above about 33%;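 also: 0% = DMSO wells and 100% = tunicamycin 10 µg/mL wells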
UPR XBP1 confirm: confirmation of adaptive unfolded protein response (XBP1) activators; AID 485299; shares compounds with UPR XBP1 act; activation, % at 20 µM; CHO-XBP1 IRE1-XBP1 luciferase reporter, luminescence; hit rate 63% among 1,000;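 active = reporter signal at least 30% of the positive control's activation in two or more of four replicate wells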;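 also: plate controls were DMSO negative control for no effect and tunicamycin 10 µg/mL positive control for full effect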
* hit, by the source's call. Many of the other results were omitted from the sample, so hits are more common in it than they were.

`NS(=O)(=O)c1ccc(N/N=C/c2cn(-c3ccccc3)nc2-c2ccccc2)c([N+](=O)[O-])c1` gave UPR XBP1 act 78.4*, CHOP inh 9.9, UPR CHOP act 104.4*, Jurkat NFkB inh -4.8, 697 NFkB inh -30.0, CHOP UPR conf 0.1 and UPR XBP1 confirm 74.8*.
For Cc1ccc(C(C[N+](=O)[O-])n2nc(C)cc2C)cc1 (configuration not stated) the results were UPR XBP1 act 55.2*, CHOP inh -28.1, UPR CHOP act 56.8*, Jurkat NFkB inh -1.4, 697 NFkB inh 14.0, CHOP UPR conf 82.7* and UPR XBP1 confirm 20.0.
Screening COc1ccc(OCC(=O)Sc2ccc(C)cc2)cc1 returned UPR XBP1 act 34.6*, CHOP inh 83.4*, UPR CHOP act 7.4, Jurkat NFkB inh 0.1, 697 NFkB inh 7.5 and UPR XBP1 confirm 7.9.
For CCOC(=O)c1c(NC(C)=O)sc2c1CCC(C=O)=C2Sc1ccccc1 the results were UPR XBP1 act 64.3*, CHOP inh -13.7, UPR CHOP act 294.5*, Jurkat NFkB inh -16.1, 697 NFkB inh -31.3, CHOP UPR conf 632.2* and UPR XBP1 confirm 11.9.
Screening CCc1ccc(-n2c(SCC(=O)c3ccc4c(c3)NC(=O)CO4)nc3ccccc3c2=O)cc1 returned UPR XBP1 act 61.4*, CHOP inh 26.6, UPR CHOP act 62.3*, Jurkat NFkB inh -7.8, 697 NFkB inh -50.2, CHOP UPR conf 115.1* and UPR XBP1 confirm 117.5*.
For O=C(Nc1ccc(Nc2ccccc2)cc1)c1ccc(Cl)cc1 the results were UPR XBP1 act -1.9, UPR CHOP act 1.2, Jurkat NFkB inh -18.3 and 697 NFkB inh -15.0.
COc1cccc(NC(=O)C2CCCN(S(=O)(=O)c3cccc4cccnc34)C2)c1 (configuration not stated) was read as UPR XBP1 act -0.7, CHOP inh 52.0, UPR CHOP act 0.2, Jurkat NFkB inh 16.3 and 697 NFkB inh -13.3.
For Cc1cc(C)cc(-n2nnnc2SCC(=O)Nc2nc(-c3ccc(Cl)cc3)cs2)c1 the results were UPR XBP1 act 34.2*, CHOP inh 76.2*, UPR CHOP act 0.3, Jurkat NFkB inh -3.0, 697 NFkB inh -8.0 and UPR XBP1 confirm 15.5.
NC(=S)N/N=C/c1ccc(C23CC4CC(CC(C4)C2)C3)cc1 was read as UPR XBP1 act 60.1*, UPR CHOP act 32.8, Jurkat NFkB inh -19.8, 697 NFkB inh -73.2 and UPR XBP1 confirm 64.2*.
`COc1cc(C(=O)O)ccc1Cl` gave UPR XBP1 act 0.2, CHOP inh -2.7, UPR CHOP act 0.4, Jurkat NFkB inh 5.4 and 697 NFkB inh 15.3.
`COc1ccc(N=c2oc3c(OC)cccc3cc2C(=O)NCc2ccco2)c(OC)c1` gave UPR XBP1 act 73.6*, CHOP inh 89.4*, UPR CHOP act 171.9*, Jurkat NFkB inh -4.1, 697 NFkB inh 5.4, CHOP UPR conf 100.7* and UPR XBP1 confirm 21.8.
CCOC(=O)Cc1csc(/N=C/c2c(O)n(-c3ccc(C)c(C)c3)c(=O)c3ccccc23)n1 was read as UPR XBP1 act 94.8*, CHOP inh 59.5, UPR CHOP act 66.4*, Jurkat NFkB inh 21.2, 697 NFkB inh 13.3, CHOP UPR conf 62.9* and UPR XBP1 confirm 155.2*.
COC(=O)c1cc(C(=O)OC)n(Cc2ccc(F)cc2)c1C was read as UPR XBP1 act -2.2, CHOP inh -18.4, UPR CHOP act 0.0, Jurkat NFkB inh -8.3 and 697 NFkB inh -14.0.
`C=C(c1ccccc1)c1ccccc1N` gave UPR XBP1 act 1.1, UPR CHOP act -2.1, Jurkat NFkB inh 12.5 and 697 NFkB inh 4.1.
`O=C(NC1CCCc2c1cnn2-c1cc(F)cc(F)c1)c1ccccn1` (configuration not stated) gave UPR XBP1 act -1.1, UPR CHOP act 1.4, Jurkat NFkB inh -4.0 and 697 NFkB inh -30.1.
Screening O=C(N/N=C/c1cccc([N+](=O)[O-])c1)c1cc2c(ccc3ccccc32)o1 returned UPR XBP1 act 39.8*, CHOP inh -28.8, UPR CHOP act 104.0*, Jurkat NFkB inh 18.8, 697 NFkB inh 17.2, CHOP UPR conf 76.5* and UPR XBP1 confirm 15.9.
`COc1cc(SC#N)ccc1N=Cc1c(C)[nH]n(-c2ccc(Cl)cc2)c1=O` gave UPR XBP1 act 101.0*, CHOP inh 104.3*, UPR CHOP act 86.4*, Jurkat NFkB inh -13.1, 697 NFkB inh 12.9, CHOP UPR conf 88.8* and UPR XBP1 confirm 134.5*.
`COc1ccc(C)cc1-n1nnnc1SC(C)C(=O)NC1CCCC1` (configuration not stated) gave UPR XBP1 act -4.8, UPR CHOP act -1.9, Jurkat NFkB inh 7.2 and 697 NFkB inh 8.0.
`COc1ccc(-c2nn(-c3ccccc3)cc2C(=O)N/N=C/c2ccc([N+](=O)[O-])o2)cc1` gave UPR XBP1 act 37.7*, CHOP inh 90.0*, UPR CHOP act 35.7, Jurkat NFkB inh 15.4, 697 NFkB inh 16.8 and UPR XBP1 confirm 12.6.
For CCOC(=O)c1c(C)c(C(=O)Nc2ccc3c(c2)OCO3)c(C)n1C the results were UPR XBP1 act 0.7, CHOP inh -24.6, UPR CHOP act 2.3, Jurkat NFkB inh -6.2 and 697 NFkB inh 15.3.
For CSCC[C@H](NC(=O)N1C[C@H]2C[C@@H](C1)c1cccc(=O)n1C2)C(=O)Nc1ccc(NC(C)=O)cc1 the results were UPR XBP1 act 1.2, UPR CHOP act -1.4, Jurkat NFkB inh -15.3 and 697 NFkB inh -15.3.
Screening Cc1nc2cccc(C)n2c(=O)c1Cl returned UPR XBP1 act 38.3*, CHOP inh 11.5, UPR CHOP act -2.5, Jurkat NFkB inh 2.9, 697 NFkB inh 26.3 and UPR XBP1 confirm 3.7.
COc1ccc(-c2csc(C3=C(O)CN(C(C)C)C3=N)n2)cc1OC was read as UPR XBP1 act 7.1, CHOP inh 6.9, UPR CHOP act 0.5, Jurkat NFkB inh -30.3 and 697 NFkB inh 2.3.
`O=C(NCCc1nnc2ccc(NCc3cccnc3)nn12)c1ccccc1F` gave UPR XBP1 act -0.5, CHOP inh 1.7, UPR CHOP act 0.0, Jurkat NFkB inh -15.1 and 697 NFkB inh 4.8.
For COc1cc(SC#N)ccc1N=Cc1c(C)[nH]n(-c2ccc(C)c(C)c2)c1=O the results were UPR XBP1 act 53.6*, CHOP inh 107.5*, UPR CHOP act 68.0*, Jurkat NFkB inh -4.9, 697 NFkB inh 9.7, CHOP UPR conf 39.3* and UPR XBP1 confirm 73.3*.
Brc1ccc(-c2ccc(/C=N/Nc3nncc(-c4ccccc4)n3)o2)cc1 was read as UPR XBP1 act 90.9*, CHOP inh 49.8, UPR CHOP act 59.0*, Jurkat NFkB inh -12.3, 697 NFkB inh -40.7, CHOP UPR conf 62.2* and UPR XBP1 confirm 127.9*.
